Source: PubChem BioAssay (several laboratories)
Efflux pump mplx – antifungal efflux pump inhibition, Nile Red retention | S. cerevisiae Candida pump triplex | inhibition, % at 10 µM | actives 0.44% (n = 330,000) | AID 485275;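 active means plate passing quality check with inhibition over a set limit, or well fluorescence over plate mean plus 4 SD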;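 further: Nile Red retained in pooled yeast measured as flow cytometry median fluorescence; 0% = buffer negative control and 100% = Enniatin B positive control; higher means more Nile Red kept so more efflux inhibition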
AHR activator – human AHR activation | P35869 | AHR-responsive luciferase reporter cells, luminescence | actives 2.5% (n = 320,000) | activation, % at 5 µM | AID 2796; in the data active means activation above about 47%;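 further: 0% = vehicle wells and 100% = reference agonist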
Target sequence (P35869 whole entry, looked up): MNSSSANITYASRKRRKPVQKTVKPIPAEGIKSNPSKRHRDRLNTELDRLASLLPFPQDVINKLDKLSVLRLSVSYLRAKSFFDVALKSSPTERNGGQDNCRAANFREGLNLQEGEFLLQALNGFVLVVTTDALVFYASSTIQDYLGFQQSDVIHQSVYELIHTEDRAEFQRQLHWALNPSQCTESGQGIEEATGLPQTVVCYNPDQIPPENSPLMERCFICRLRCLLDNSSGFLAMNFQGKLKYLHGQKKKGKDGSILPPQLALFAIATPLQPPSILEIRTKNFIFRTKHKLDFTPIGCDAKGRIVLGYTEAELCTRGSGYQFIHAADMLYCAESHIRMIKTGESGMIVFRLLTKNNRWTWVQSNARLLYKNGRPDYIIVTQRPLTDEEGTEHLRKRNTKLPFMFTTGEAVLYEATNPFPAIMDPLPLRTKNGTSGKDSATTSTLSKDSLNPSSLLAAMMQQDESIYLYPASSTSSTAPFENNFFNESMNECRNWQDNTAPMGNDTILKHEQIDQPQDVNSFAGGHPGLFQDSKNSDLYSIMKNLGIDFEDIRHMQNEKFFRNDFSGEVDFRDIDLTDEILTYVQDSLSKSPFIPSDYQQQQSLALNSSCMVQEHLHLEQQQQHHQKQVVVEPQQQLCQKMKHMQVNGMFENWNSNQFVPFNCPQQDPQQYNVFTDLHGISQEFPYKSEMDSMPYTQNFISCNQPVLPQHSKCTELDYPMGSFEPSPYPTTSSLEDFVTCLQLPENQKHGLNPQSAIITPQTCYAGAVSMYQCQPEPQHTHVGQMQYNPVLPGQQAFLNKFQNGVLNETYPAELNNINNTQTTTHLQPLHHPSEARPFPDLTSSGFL
H9c2 TAG inh – inhibitors of triacylglycerol accumulation | H9c2 cells, Nile Red lipid (TAG) fluorescence; cells loaded with 200 µM oleic acid | inhibition, % at 12.5 µM | actives 0.66% (n = 230,000) | AID 651582;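 active means pattern-corrected inhibition of lipid staining of at least 50% with the nuclear-stain viability signal not falling by more than 50%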;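 further: 0% = DMSO wells and 100% = triacsin C control wells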
SMARCA2 activ – increases SMARCA2 function in MMTV reporter cells | actives 1% (n = 370,000) | MG213 cells, MMTV-luciferase reporter, dexamethasone, overnight | activation, % at 9.1 µM; in the data active means activation above about 7.8%;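 further: 0% = vehicle wells and 100% = reference activator wells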
Tb MetRS inh – Trypanosoma brucei MetRS inhibition. purified T. brucei MetRS, ATP depletion, Kinase-Glo luminescence. inhibition, % at 11.9 µM. actives 0.4% (n = 360,000). AID 624268;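 active means inhibition above a per-plate cutoff of the control wells' mean inhibition plus 3 SD, cut at about 5.5% in these data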;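 further: 0% = DMSO wells median and 100% = median of wells with control inhibitor compound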
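assay system = parasite MetRS enzyme | timing = 15 min preincubation, 2 h reaction, all 25 °C | evaluation = percent inhibition relative to median high and low control wells | medium = HEPES buffer containing pyrophosphatase, BSA, spermine, DTT | compound = single dose, 11.9 µM final nominal, 0.9% final DMSO | detection = Kinase-Glo luminescence, ATP depletion format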
H9c2 TAG conf – confirmation of triacylglycerol accumulation inhibitors; inhibition, % at 12.5 µM; H9c2 lipid accumulation, Nile Red fluorescence; cells loaded with 200 µM oleic acid; shares compounds with H9c2 TAG inh; actives 71% (n = 990);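 active means mean inhibition across replicates of 40% or more; inactive means mean inhibition below 40%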;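 further: plate controls were DMSO only wells for no effect and Triacsin C treated wells for full effect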
Active calls of the source: *; . = no result given. Sampled rows, rich in hits. Any-hit rate of the full collection: about 4.1%.

SMILES	Efflux pump mplx	AHR activator	H9c2 TAG inh	SMARCA2 activ	Tb MetRS inh	H9c2 TAG conf
CCNC(=O)O[C@@H]1C=C[C@@H](C#Cc2ccc(C(C)(C)C)cc2)O[C@@H]1COC(C)=O	.	.	.	-6.4	.	.
CC(=O)Nc1ccc(Oc2nc(-c3ccccn3)nc3ccccc23)cc1	0.1	0.7	63.6*	7.9*	-0.9	3.1
COc1ccc(C2c3cc4c(cc3OC(N3CCOCC3)C2C)OCO4)c(OC)c1 (stereo not drawn)	.	.	55.3*	-3.7	0.0	74.7*
Cc1ccccc1S(=O)(=O)N1CCC(c2nc3ccccc3o2)CC1	.	.	.	-4.0	.	.
C[C@@H]1CCN(C2CC2)S(=O)(=O)c2c(cccc2N2CCC[C@@H]2C)O1	.	.	.	-1.1	.	.
CCN1C(=O)[C@H]2[C@@H](c3ccc(-c4cccc(Cl)c4)cc3)N[C@@](Cc3ccccc3)(C(=O)OC)[C@H]2C1=O	0.0	2.9	51.5*	0.2	-0.1	60.3*
COC(=O)[C@@H](CC(C)C)N(Cc1ccccc1)S(=O)(=O)N(Cc1ccccc1)[C@@H](CC(C)C)C(=O)OC	0.6	0.8	62.0*	-1.6	-0.7	-19.2
C=CC[C@@H](CC(=O)N[C@H](CO)Cc1ccccc1)C(=O)N[C@H](COC(=O)[C@@H](CC=C)Cc1ccc(F)cc1)C(C)(C)C	-0.3	5.5	94.9*	-1.0	-0.6	38.0
COc1ccc(C2C(C#N)=C(C)NC3=C2C(=O)c2ccccc23)cc1 (stereo not drawn)	-0.1	3.5	.	-1.0	-0.2	.
CCOC(=O)C1=C(C)c2ccccc2OC1(CC)C(=O)OCC (stereo not drawn)	0.2	.	-17.7	-1.4	-1.3	.
C=CCN=C1NC(c2cccc(C(F)(F)F)c2)C(C(=O)OC)=C(C)N1Cc1ccccc1C(F)(F)F (stereo not drawn)	.	.	.	-2.2	.	.
CCCc1c(C(=O)NNc2cc(C(F)(F)F)ccc2Cl)cnn1-c1ccccc1	0.0	-7.8	-9.3	-1.2	0.0	.
CC1(C)OC(C)(C)C(=N/O)/C1=N\N	.	.	.	-3.8	.	.
COc1cccc(N2CCN(c3nc(C)c(C)c(=O)[nH]3)CC2)c1	-0.2	-3.6	-1.2	-3.4	-0.5	.
C#CCN(C[C@@H]1[C@@H](OC(=O)NCc2ccco2)[C@@H](OC(=O)NCc2ccco2)CN(C(=O)OC(C)C)N1C(=O)OC(C)C)S(=O)(=O)c1ccc(C)cc1	.	.	55.5*	-1.2	0.5	61.7*
O=C(CSc1nc(-c2ccco2)cc(C(F)(F)F)n1)Nc1ccc2c(c1)CCC2	-0.1	0.7	51.8*	-1.5	-1.6	25.0
Cn1nc(-c2ccc(Cl)cc2)c2cc(C(=O)N3CCN(C(=O)c4ccco4)CC3)sc21	0.2	33.9	16.8	-0.9	-0.8	.
CCOc1ccc(CCNC(=O)CN2CCN(Cc3ccccc3F)C2=O)cc1OCC	-0.1	1.9	60.2*	-2.9	0.3	42.2*
Oc1ccc(-c2csc(Nc3ncccn3)n2)cc1O	.	.	.	-0.1	-0.2	.
COC(=O)c1cc(Cl)nc2ccccc12	-0.1	-0.8	0.4	-3.3	-1.0	.
COC(=O)c1ccc(NC(=O)COc2ccc(C3C(C#N)=C(N)Oc4c3ccc3ccccc43)cc2OC)cc1 (stereo not drawn)	0.2	1.1	50.4*	-5.3	1.5	24.0
S=c1[nH]nc(-c2cc(-c3ccccc3)n[nH]2)n1N=Cc1cccc(OCc2ccccc2)c1	.	.	.	0.8	.	.
O=C(CSc1nnc(-c2cccs2)o1)Nc1cc(Cl)cc(Cl)c1	.	.	.	-0.2	.	.
O=C(c1ccc(F)cc1)C1CCN(C(=O)NC2CCCCC2)CC1	-0.2	-5.7	50.1*	-3.4	-0.4	29.0
COc1ccc(NC(=O)C2(C)Cc3c(-c4cccc(NC(C)=O)c4)ccnc3O2)cn1 (stereo not drawn)	.	.	58.0*	-1.1	-0.2	52.5*
SMILES	Efflux pump mplx	AHR activator	H9c2 TAG inh	SMARCA2 activ	Tb MetRS inh	H9c2 TAG conf
Cc1cc(OC[C@@H](O)CN2CCC(C(O)(c3ccccc3)c3ccccc3)CC2)ccc1Br	.	.	.	-6.7	.	.
C=CCC[C@@H](Cc1ccc(F)cc1)C(=O)OC[C@@H](Cc1c[nH]c2ccccc12)NC(=O)[C@H](CC=C)CC(=O)N(CCO)Cc1ccccc1	0.3	1.5	56.9*	-0.3	-0.3	70.8*
CN1CCCN(C(=O)CN2C(=O)CC(C)(C)S(=O)(=O)c3ccccc32)CC1	.	.	.	0.7	.	.
COc1ccc(NC(=O)C2(C)Cc3c(-c4cccc(C(N)=O)c4)ccnc3O2)cc1 (stereo not drawn)	.	.	60.8*	-2.6	-0.2	53.1*
Cc1occc1-c1nc(-c2ccncc2)no1	-0.1	-1.0	.	0.4	-0.1	.
Cc1ccc(Cn2cc(/C=N/NC(=O)Cc3nnc(NC(=O)c4ccc(C)cc4)s3)c3ccccc32)cc1	-0.1	2.4	52.4*	1.3	-0.6	128.3*
COc1cccc(Cn2c3ccc(NC(=O)CCc4ccc(F)cc4)cc3c(=O)n2C)c1	.	.	51.7*	-2.0	0.0	69.0*
CCCCCCCCn1c(N2CCN(c3cccc(Cl)c3)CC2)nc2c1c(=O)[nH]c(=O)n2C	0.1	1.5	65.3*	-4.4	-0.3	65.6*
O=C(O)c1ccc(-c2nc(-c3ccccc3)c(-c3cccs3)[nH]2)cc1	-0.1	7.0	5.9	-1.7	-0.3	.
CN(C)CCCn1c(=O)n(C2CCCCC2)c(=O)c2c3c(sc21)CCCCC3	-0.1	-5.1	59.0*	-5.2	0.3	72.0*
COC(=O)c1cc(-c2ccc(C)c3ccccc23)c(=O)n2c1CCC2	.	.	.	-0.4	.	.
O=C(Cc1nnc(NC(=O)c2ccccc2)s1)N/N=C/c1cccc(O)c1	0.3	9.3	.	-0.4	-0.1	.
CCOC(=O)c1cnc2ccc(OCC)cc2c1N1CCN(c2ccccc2)CC1	0.1	17.1	52.8*	-1.6	-0.1	38.8
COCCCNC(=O)c1cc(Nc2ccc(OC)cc2OC)nc2ccccc12	0.0	1.8	.	2.0	-0.3	.
COc1cc(/C=C2/NC(=O)N(Cc3ccccc3F)C2=O)ccc1O	-0.2	1.9	59.0*	-5.2	-0.2	63.1*
COc1ccc(-c2cc(NC=O)c3ncc(-c4ccc(OC)c(OC)c4)n3c2)cc1	.	.	55.6*	2.1	0.4	65.5*
CC1CC(C)CN(CC(=O)c2cccs2)C1 (stereo not drawn)	0.0	0.2	58.6*	1.2	-0.4	6.0
O=C(O)c1cc(-c2ccc(/C=N/NC(=S)Nc3ccccc3)o2)ccc1Cl	-0.1	19.4	.	-1.3	0.1	.
Nc1c(C(=O)NC2CCCC2)c2nc3ccccc3nc2n1/N=C/c1cccnc1	0.4	1.5	68.5*	-3.6	0.6	72.5*
CN(C)c1ncnc2c1ncn2C1OC(CO)C(O)C1O (stereo not drawn)	0.1	41.8	75.3*	-1.7	-0.6	46.5*
O=c1cc(-c2ccccc2)[nH]c2ccc(F)cc12	-0.3	58.5*	65.1*	1.5	0.1	52.4*
COC(=O)[C@]12C[C@H](CC(=O)NCC34CC5CC(CC(C5)C3)C4)C(=O)N(CCc3ccc(OC)c(OC)c3)C1=C[C@H](C(C)C)O[C@@H]2C1CC1	.	.	.	-2.0	.	.
COc1ccc(-c2noc(-c3ccccc3C(=O)Nc3cccnc3)n2)cc1	-0.1	35.1	56.7*	1.8	-1.6	32.9
C=CC[C@@H](CC(=O)N(CCO)Cc1ccccc1)C(=O)N[C@H](COC(=O)[C@@H](CC=C)Cc1ccc(F)cc1)C(C)(C)C	0.0	1.7	85.4*	-0.7	-0.3	89.5*
